Assay outcomes from PubChem.
Compounds with a hit are over-represented: about 2.2% of the library has one in this group of screens.
697 NFkB inh: lowers PMA/ionomycin-induced NF-kB signal in 697 B cells; inhibition, % at 4 µM; 330,000 compounds, 0.33% hits; 697 B-cell NF-kB luciferase reporter, 16 h; in the data active = inhibition above about 35%
NR2E3 ag-1: agonists of human NR2E3 nuclear receptor | Q9Y5X4 | CHO-S Gal4-NCOR/VP16-NR2E3 two-hybrid, luciferase | inhibition of corepressor binding, % at 3.98 µM | 360,000 compounds, 0.35% hits | AID 602229;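 active = inhibition above the mean of all tested compounds plus 3 SD, cut at about 70% in these data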;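 note: 0% = DMSO with NR2E3 transfected cells and 100% = cells lacking NR2E3 construct; higher means lower luciferase signal from less NR2E3 corepressor binding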
Target sequence (Q9Y5X4 whole entry, looked up, the tested form may be a part): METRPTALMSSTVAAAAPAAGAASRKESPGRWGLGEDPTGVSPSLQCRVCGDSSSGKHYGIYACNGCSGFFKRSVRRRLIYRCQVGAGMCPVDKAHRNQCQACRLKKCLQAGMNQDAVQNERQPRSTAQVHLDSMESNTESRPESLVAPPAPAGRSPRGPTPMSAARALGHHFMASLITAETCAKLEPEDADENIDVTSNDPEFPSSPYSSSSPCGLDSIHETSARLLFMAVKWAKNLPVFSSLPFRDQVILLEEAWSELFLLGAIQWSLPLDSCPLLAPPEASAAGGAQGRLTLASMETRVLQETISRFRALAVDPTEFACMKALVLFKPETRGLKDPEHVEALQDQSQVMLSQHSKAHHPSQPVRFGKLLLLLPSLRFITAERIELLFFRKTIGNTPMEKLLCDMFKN
Jurkat NFkB inh: lowers PMA/ionomycin-induced NF-kB signal in Jurkat cells; PMA/ionomycin-induced NF-kB luciferase reporter, luminescence; inhibition, % at 4 µM; 330,000 compounds, 0.53% hits; AID 435003; in the data active = inhibition above about 50%
miR122 inh: inhibitors of miR-122 in Huh7 cells; 340,000 compounds, 0.3% hits; Huh7 miR-122 Renilla luciferase sensor, 48 h; neutral wells = 0, positive control = 100; AID 602342; activation (reporter increase), % at 12.5 µM;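 active = mean replicate activation score at least 90 and every replicate individually at or above 90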;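 note: higher luciferase means less miR-122 activity so hits act as miR-122 inhibitors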
FGF22 binding: binders of recombinant human FGF22 by thermal shift. Q9HCT0. SYPRO orange fluorescence; percent of sucrose octasulfate shift, DMSO zero. activity (Tm shift, normalised), % at 9.99 µM. 340,000 compounds, 1.5% hits. AID 651658;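 active = mean Tm shift, scaled 0 neutral to 100 positive control, at about 1.3% or above, every replicate too, limit read from the data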
Target sequence (Q9HCT0 whole entry, looked up): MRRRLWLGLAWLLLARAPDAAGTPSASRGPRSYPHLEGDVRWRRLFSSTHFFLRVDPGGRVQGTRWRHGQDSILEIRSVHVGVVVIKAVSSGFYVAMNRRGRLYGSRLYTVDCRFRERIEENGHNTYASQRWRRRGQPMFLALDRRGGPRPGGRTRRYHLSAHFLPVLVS
NR2E3 ag-2: NR2E3 (human) agonism; AID 2300; inhibition of corepressor binding, % at 4.78 µM; 320,000 compounds, 0.12% hits; GST-NR2E3/biotin-RetCOR TR-FRET, 1536-well; Q9Y5X4;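 active = percent inhibition above the cutoff of mean plus 3 SD of all tested compounds, set per screening campaign, cut at about 20% in these data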;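 note: 0% = DMSO wells and 100% = biotin wells as full block of FRET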
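Test system: GST-NR2E3 and biotin-RetCOR proteins | Quantity: 1.35 nM GST-tagged NR2E3 final | Medium: Tris pH 7.5 | Also added: 7 nM biotin-RetCOR | Dosing: Compound at 4.8 µM, single dose | Timing: 5 h at 4 °C | Detection: Time-resolved FRET | Read-out basis: Percent inhibition | Benchmarks: Biotin wells as high control, 0.6% DMSO wells as low control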
Jurkat NFkB conf: lowers PMA/ionomycin-induced NF-kB signal in Jurkat cells | shares compounds with Jurkat NFkB inh | Jurkat NF-kB luciferase, 16 h | inhibition, % at 4 µM | 2,700 compounds, 27% hits;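 active = inhibition reaching about 45% at 4 µM in either replicate, limit read from the data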;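 note: plate controls were PMA/ionomycin stimulated DMSO wells for no effect and unstimulated DMSO wells for full effect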
697 NFkB conf: lowers PMA/ionomycin-induced NF-kB signal in 697 B cells. 2,000 compounds, 35% hits. 697 B-cell NF-kB luciferase, 16 h. AID 449746. inhibition, % at 4 µM. shares compounds with 697 NFkB inh; in the data active = inhibition mostly above about 28%, no sharp cut-off; inactive = mostly below about 22%
* hit, by the source's call; i = inactive; x = no result given; [ ] = remark or other dose.

SMILES | 697 NFkB inh | NR2E3 ag-1 | Jurkat NFkB inh | miR122 inh | FGF22 binding | NR2E3 ag-2 | Jurkat NFkB conf | 697 NFkB conf
COc1ccc(N=Nc2ccc(CO)cc2)cc1 | -324 | -102 | -141 | x | 0 | 0 | x | -241
CC1CCN(C(=O)c2cc3c(ccc4ccccc43)o2)CC1 | -208 | -145 | -181 | x | 0 | 1 | -113 | x
CCC(C)NC(=O)c1cc2cc3ccc(OC)cc3nc2s1 (stereo not given) | -274 | -115 | -214 | -5 | x | 1 | -112 | -187
Cc1noc(C)c1NC(=O)N(C)C[C@H]1Oc2ccc(NC(=O)Nc3ccc(F)cc3)cc2CC(=O)N([C@H](C)CO)C[C@@H]1C | x | x | x | 3[16.7 µM] | 0 | x | x | x
COc1cc2ccccc2cc1C(=O)Nc1ccc(C)cn1 | -160 | -146 | -159 | x | 0 | -1 | -112 | x
CC(=O)Nc1cc2nn(-c3ccccc3)nc2cc1Cl | -349 | -116 | -189 | 7 | x | -4 | -80 | -206
C[C@@H]1CCCCO[C@@H](CN(C)Cc2ccc(C(=O)O)cc2)[C@@H](C)CN([C@@H](C)CO)C(=O)c2cc(NC(=O)Nc3ccccc3)ccc2O1 | x | x | x | 13[16.7 µM] | 0 | x | x | x
Cc1ccc(OCc2nc(-c3cccs3)no2)c([N+](=O)[O-])c1 | -274 | -123 | -249 | -2 | 0 | 5 | -162 | -353
CCOc1cccc(C(=O)Nc2ccc3ccccc3c2)c1 | -449 | -178 | -185 | x | 0 | -1 | -145 | -490
Cc1cccc(-c2cc3c(N=O)c4ccccc4c-3n[nH]2)c1 | -339 | -193 | -205 | x | 0 | 0 | -87 | -336
Cc1ccc2nc(NC(=O)c3ccccc3F)sc2c1 | -261 | -194 | -163 | 14 | 0 | 4 | -133 | -229
Fc1ccccc1Cn1nnc(-c2ccc3c(c2)OCO3)n1 | -150 | -175 | -162 | 7 | x | 2 | -127 | x
CN(C)CCn1c2ccccc2c2nc3ccc([N+](=O)[O-])cc3cc21 | -317 | -47 | 60* | -16 | 0 | 0 | 10 | -297
C[C@@H]1CN([C@H](C)CO)C(=O)c2cc(C3=CCCC3)cnc2O[C@H]1CN(C)C(=O)c1ccccn1 | x | x | x | 8[16.7 µM] | 0 | x | x | x
COc1ccc2nc(NC(=O)Nc3ccccc3)sc2c1 | -335 | -177 | -223 | 6 | 0 | 7 | -128 | -317
COc1ccc(Nc2nccc(-c3ccc(C#N)cc3)n2)cc1 | 15 | 19 | -4 | x | 0 | 1 | x | x
O=C(Nc1ccc2c(c1)OCCO2)C(=O)c1c[nH]c2ccccc12 | -377 | -293 | -63 | x | 0 | -2 | x | -466
CC[n+]1c(C=C2C=C(C)OC(C)=C2)sc2ccccc21 | 53* | -7 | 87* | -21 | 0 | x | 75* | 69*
Cc1ccc(NC(=O)c2cnn(-c3ccccc3)c2C)cc1C | -351 | -120 | -162 | x | 0 | 5 | -49 | -323
CCOC(=O)c1cn[nH]c1NC(=S)Nc1ccc(Cl)cc1 | -449 | -72 | -185 | 5 | 0 | 0 | -109 | -268
C=C1/C=C(\C)[C@](C)(O)C[C@H](O)CC(=O)[C@H](O)[C@@H](O)[C@H](C)C[C@H](C)OC(=O)/C(C)=C/CC/C=C/[C@@H]2O[C@H]2C[C@H](C)C1 | 37* | x | 57* | x | x | x | 12 | 17
c1ccc2c(c1)CCN(c1nc3cc4c(cc3s1)OCO4)C2 | -304 | -196 | -190 | 3 | x | 2 | -132 | -263
Cc1ccc(/C(N)=N/OC(=O)c2ccc(C)cc2Cl)cc1 | -310 | 1 | -193 | 1 | 0 | 0 | -10 | -288
CCOc1ccc(-c2nc(-c3ccccc3C)no2)cc1 | -267 | x | -167 | x | x | -4 | -124 | -302
COc1ccc(NC(=O)/C(Cl)=C(/Cl)S(=O)Cc2ccccc2Cl)cn1 (stereo not given) | -349 | x | 100* | x | x | x | 98* | -110
SMILES | 697 NFkB inh | NR2E3 ag-1 | Jurkat NFkB inh | miR122 inh | FGF22 binding | NR2E3 ag-2 | Jurkat NFkB conf | 697 NFkB conf
Cc1ccc(Nc2nc(-c3c(C)nc4ccccn34)cs2)cc1 | -396 | 42 | 83* | 11 | x | 3 | 62* | -54
CCCCC[n+]1cccc2c3ccccc3ccc21 | 60* | 17 | 52* | x | 0 | 0 | 46 | 42*
CN1/C(=C\C(=O)C[n+]2ccc3ccccc3c2)C(C)(C)c2ccccc21 | 49* | -10 | 83* | -4 | x | x | 79* | -3
C/C(=N\Nc1ccc(C(=O)O)cc1)c1ccc(Cl)s1 | -299 | -192 | -100 | 12 | 0 | -1 | x | -268
O=C(/C=C/c1ccco1)Nc1ccc2c(c1)OCCO2 | -208 | -150 | -160 | x | 0 | 0 | -58 | x
C[C@H](CO)N1C[C@H](C)[C@H](CN(C)CC2CC2)Oc2ccc(NC(=O)CCC(F)(F)F)cc2C1=O | x | x | x | 4[16.7 µM] | 0 | x | x | x
O=C(Nc1ccc2c(c1)CCC2)c1ccccc1F | -251 | -116 | -177 | x | x | 3 | -145 | -224
COc1ccc(-c2cn3c4c(sc3n2)CCCC4)cc1 | -292 | -154 | -191 | 6 | x | -2 | -130 | -346
COC(=O)C[C@H]1CC[C@H]2[C@@H](COc3ccc(NC(=O)Nc4ccc(C)cc4)cc3C(=O)N2C)O1 | x | x | x | 4[16.7 µM] | -1 | x | x | x
CCCCCn1c(=O)[nH]c2cc(C(=O)N3CCN(Cc4ccc5c(c4)OCO5)CC3)ccc2c1=O | 105* | -10 | 64* | -25 | x | 0 | 77* | 85*
Cc1ccc(NC(=S)N(Cc2ccccc2)C(C)C)cc1 | 15 | 3 | -26 | -1 | 0 | 0 | x | x
Cc1cc(O)c2c(c1O)C(=O)[C@]13C(=C2O)C(=O)[C@@H]2[C@@H](O)[C@H]1[C@@H]1[C@H](O)[C@H]3C(=O)C3=C(O)c4c(O)cc(C)c(O)c4C(=O)[C@]312 | 44* | 101* | 85* | -10 | x | x | 87* | -18
Clc1ccccc1Nc1nc(-c2cccnc2)cs1 | -270 | -114 | -189 | 13 | 0 | -2 | -96 | -210
CCn1c(/C=C/c2ccccc2)nc2ccccc21 | -135 | -150 | -170 | 9 | x | -4 | -134 | x
Nc1[nH]n(-c2ccccc2)c(=O)c1N=Nc1ccc2c(c1)OCCO2 | -312 | -137 | -194 | -11 | 0 | -2 | -100 | -196
Cc1cc(C(=O)CN2C(=O)c3ccccc3S2(=O)=O)c(C)n1CC1CCCO1 (stereo not given) | 44* | 23 | 79* | 3 | x | 1 | 22 | 8
Cc1ccc(-c2cc3c(N=O)c4ccccc4c-3n[nH]2)cc1 | 58* | 58 | 67* | x | 0 | 7 | 72* | -32
